# Experimental data gathered from unrelated publications.
# Target: Serine/threonine-protein kinase Nek9 (NEK9, Homo sapiens, UniProt Q8TD19)
# Residues used in one study (Q8TD19 1-979): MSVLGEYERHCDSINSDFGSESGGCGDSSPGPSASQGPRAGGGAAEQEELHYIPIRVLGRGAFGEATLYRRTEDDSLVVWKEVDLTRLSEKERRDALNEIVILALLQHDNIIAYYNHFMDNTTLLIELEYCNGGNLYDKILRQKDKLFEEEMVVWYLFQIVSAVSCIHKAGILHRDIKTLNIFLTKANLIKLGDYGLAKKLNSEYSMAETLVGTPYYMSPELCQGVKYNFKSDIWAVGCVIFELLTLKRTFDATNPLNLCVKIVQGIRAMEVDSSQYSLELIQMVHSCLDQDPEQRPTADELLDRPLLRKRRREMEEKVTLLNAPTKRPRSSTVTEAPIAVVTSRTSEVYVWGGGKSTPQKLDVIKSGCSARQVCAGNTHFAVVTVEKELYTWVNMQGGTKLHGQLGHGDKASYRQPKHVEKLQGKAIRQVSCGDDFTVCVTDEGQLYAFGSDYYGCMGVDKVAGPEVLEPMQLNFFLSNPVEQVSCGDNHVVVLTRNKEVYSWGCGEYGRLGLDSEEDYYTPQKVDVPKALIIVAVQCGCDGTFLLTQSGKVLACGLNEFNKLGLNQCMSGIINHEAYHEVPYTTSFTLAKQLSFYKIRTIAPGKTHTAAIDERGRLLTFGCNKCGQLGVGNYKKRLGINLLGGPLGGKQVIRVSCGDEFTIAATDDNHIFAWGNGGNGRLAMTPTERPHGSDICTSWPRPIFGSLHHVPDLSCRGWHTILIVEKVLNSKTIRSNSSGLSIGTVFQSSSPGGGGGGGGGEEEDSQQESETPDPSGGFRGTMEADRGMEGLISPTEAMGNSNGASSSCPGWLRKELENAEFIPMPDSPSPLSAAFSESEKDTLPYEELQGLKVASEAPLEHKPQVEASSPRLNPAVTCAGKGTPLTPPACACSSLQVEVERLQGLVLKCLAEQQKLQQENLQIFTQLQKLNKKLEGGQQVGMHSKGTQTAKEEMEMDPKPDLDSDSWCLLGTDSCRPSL
Structure (SMILES),effect on,mode,method,cell line,concentration,endpoint,result
Cn1cncc1[C@](O)(COc1ccc(C#N)cc1-c1ccc(OC(F)(F)F)cc1)c1ccc(C#N)cc1,cell-free assay,,competition with immobilised ligand,,1 µM,remaining binding,72%
Cn1cc(-c2cc(F)cc(N3CCn4c(cc5c4CCCC5)C3=O)c2CO)cc(Nc2ccc(N3CCN(C4COC4)CC3)cn2)c1=O,enzyme activity,inhibitor,,,0.1 µM,inhibition,6%
CC(C)(C)c1cc(C=C(C#N)C#N)cc(Br)c1O,enzyme activity,inhibitor,,,0.5 µM,remaining activity,103%
Nc1ncc(-c2nc(N3CCOCC3)nc(N3CCOCC3)n2)c(C(F)F)n1,binding,,competition with immobilised ligand,,10 µM,remaining binding,92%
Cn1cc(-c2cccc(N3CCc4c(sc5c4CC(C)(C)C5)C3=O)c2CO)cc(Nc2ccncn2)c1=O,enzyme activity,inhibitor,,,1 µM,inhibition,-1%
COc1ncccc1-c1cnn2ccc(N3CCN(C(=O)OC(C)C)CC3)nc12,binding,,competition with immobilised ligand,,1 µM,remaining binding,100%
CCN1CCN(Cc2ccc(NC(=O)c3ccc(C)c(Oc4ccnc5[nH]ccc45)c3)cc2C(F)(F)F)CC1,target engagement in cells,inhibitor,chemoproteomics,Huh-7,10 µM,inhibition,-10.9%
O=c1[nH]c2ccccc2n1C1CCN(Cc2ccc(-c3[nH]c4cc5ncnc5cc4nc3-c3ccccc3)cc2)CC1,cell-free assay,,,,0.5 µM,remaining signal,99.2%
